Experimental findings from ChEMBL document CHEMBL3044706, “Lignans and neolignans from Brassica fruticulosa: effects on seed germination and plant growth” (2003) are described below.

Molecules are shown by their SMILES. Activity calls are given as the source filed them. No cut-off for these calls is given here.

Assay [1] concerns Lactuca sativa. Briefly: Effect on root elongation in Lactuca sativa (lettuce) at 10^-4 to 10^-9 M after 5 days relative to control. It is filed as functional, organism-based. Put shortly:
(§1)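 Lettuce seeds, 25 per 50 mm Petri dish on one Whatman No. 1 filter paper, with 2.5 mL test solution in 10 mM MES pH 6 (10^-4 M, diluted to 10^-9 M). Dishes were Parafilm-sealed and kept at 25 °C in the dark. Germination was scored daily for 5 days, then root/shoot lengths were measured on plants frozen at -20 °C. Four replicates, expressed as % difference from parallel control, with Student's t-test.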

The subject of assay [2] is Allium cepa. As to the kind of experiment: Effect on seed germination in Allium cepa (onion) at 10^-4 to 10^-9 M after 7 days relative to control. It is filed as functional, organism-based. The essentials:
(§2)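 Seeds (cress 3 days, tomato 5 days, onion 7 days), 25 per 90 mm Petri dish on one Whatman No. 1 filter paper, with 5 mL test solution in 10 mM MES pH 6 (10^-4 M, diluted to 10^-9 M). Dishes were sealed and kept at 25 °C in the dark. Germination was scored daily, then root/shoot lengths were taken after freezing at -20 °C. Four replicates, expressed as % difference from control, with t-test.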

Assay [3] deals with Solanum lycopersicum. As to the kind of experiment: Effect on seed germination in Solanum lycopersicum (tomato) at 10^-4 to 10^-9 M after 5 days relative to control. The assay is classed as functional, organism-based. The essentials: as §2
For assay [4], the system named is Allium cepa. As to the kind of experiment: Inhibition of shoot elongation in Allium cepa (onion) at 10^-4 to 10^-9 M after 7 days relative to control. The assay is classed as functional, organism-based. The essentials:
as §2

Assay [5] relates to Solanum lycopersicum. Briefly: Inhibition of shoot elongation in Solanum lycopersicum (tomato) at 10^-4 to 10^-9 M after 5 days relative to control. The assay is classed as functional, organism-based. The essentials: as §2
Assay [6] deals with Lactuca sativa. Briefly: Inhibition of shoot elongation in Lactuca sativa (lettuce) at 10^-4 to 10^-9 M after 5 days relative to control. It is filed as functional, organism-based. Put shortly: as §1
The test system of assay [7] is Allium cepa. Briefly: Stimulation of shoot elongation in Allium cepa (onion) at 10^-4 to 10^-9 M after 7 days relative to control. It is filed as functional, organism-based. The essentials: as §2
Assay [8] concerns Lactuca sativa. As to the kind of experiment: Stimulation of shoot elongation in Lactuca sativa (lettuce) at 10^-4 to 10^-9 M after 5 days relative to control. It is filed as functional, organism-based. Put shortly:
as §1

In assay [9] the test system is Solanum lycopersicum. Briefly: Stimulation of shoot elongation in Solanum lycopersicum (tomato) at 10^-4 to 10^-9 M after 5 days relative to control. The assay is classed as functional, organism-based. Put shortly: as §2
The subject of assay [10] is Allium cepa. As to the kind of experiment: Stimulation of root elongation in Allium cepa (onion) at 10^-4 to 10^-9 M after 7 days relative to control. It is filed as functional, organism-based. The essentials: as §2
The test system of assay [11] is Solanum lycopersicum. As to the kind of experiment: Effect on root elongation in Solanum lycopersicum (tomato) at 10^-4 to 10^-9 M after 5 days relative to control. It is filed as functional, organism-based. Put shortly: as §2
The test system of assay [12] is Lactuca sativa. Briefly: Inhibition of seed germination in Lactuca sativa (lettuce) at 10^-4 to 10^-9 M after 5 days relative to control. It is filed as functional. The essentials:
as §1

In assay [13] the test system is Lepidium sativum. As to the kind of experiment: Inhibition of shoot elongation in Lepidium sativum at 10^-4 to 10^-9 M after 3 days relative to control. It is filed as functional. Put shortly: as §2
The subject of assay [14] is Lepidium sativum. Briefly: Effect on root elongation in Lepidium sativum at 10^-4 to 10^-9 M after 3 days relative to control. The assay is classed as functional, organism-based. The essentials: as §2
The subject of assay [15] is Lepidium sativum. As to the kind of experiment: Effect on seed germination in Lepidium sativum at 10^-4 to 10^-9 M after 3 days relative to control. The assay is classed as functional, organism-based. Put shortly: as §2
Assay [16] concerns Lactuca sativa. As to the kind of experiment: Inhibition of seed germination in Lactuca sativa (lettuce) at 10^-9 M after 5 days relative to control. The assay is classed as functional. Particulars: 120 h. Put shortly: as §1

Consider `COc1cc([C@@H]2OC[C@H]3[C@@H]2CO[C@H]3c2ccc(O)c(OC)c2)ccc1O`, for which the outcome with Lactuca sativa [1], in the assay with Allium cepa [2], in the assay on Solanum lycopersicum [3] and in the assay with Solanum lycopersicum [11] was inactive. Besides, the inhibition result with Allium cepa [4], with Solanum lycopersicum [5] and with Lactuca sativa [6] was “Active” throughout. Further, the outcome in the assay with Allium cepa [7], in the assay with Lactuca sativa [8], in the assay on Solanum lycopersicum [9] and in the assay on Allium cepa [10] was Active.
For the compound `COc1cc(/C=C/C(=O)O)ccc1Oc1ccc(/C=C/C(=O)O)cc1OC`, the result in the assay with Lactuca sativa [1], in the assay on Allium cepa [2], in the assay with Solanum lycopersicum [3] and with Solanum lycopersicum [11] was inactive. The inhibition result with Allium cepa [4], in the assay on Solanum lycopersicum [5] and in the assay on Lactuca sativa [6] was “Active” throughout. The result with Allium cepa [7], in the assay with Lactuca sativa [8], with Solanum lycopersicum [9] and in the assay on Allium cepa [10] was Active.
As to `CCC(CC)Nc1c([N+](=O)[O-])cc(C)c(C)c1[N+](=O)[O-]`, in the assay with Lactuca sativa [1], the outcome was inactive. Besides, the inhibition result in the assay on Lactuca sativa [12] was “Active”. Further, the outcome with Lactuca sativa [8] was Active.
`COc1cc([C@@H]2Oc3c(OC)cc(/C=C/CO)cc3[C@H]2CO)ccc1O` [DEHYDROCONIFERYL ALCOHOL]: the outcome in the assay on Lactuca sativa [1], in the assay on Allium cepa [2], in the assay on Solanum lycopersicum [3], with Lepidium sativum [14], in the assay on Lepidium sativum [15] and with Solanum lycopersicum [11] was inactive. Further, the “inhibition (INH)” value in the assay on Lactuca sativa [12] amounted to 70%; in the assay with Lepidium sativum [13] it was 30%. Besides, the inhibition entry with Allium cepa [4], with Solanum lycopersicum [5] and with Lactuca sativa [6] was “Active” throughout. Also, the result in the assay on Allium cepa [7], with Lactuca sativa [8], in the assay on Solanum lycopersicum [9] and in the assay with Allium cepa [10] was Active.
For `COc1cc([C@H](O)[C@@H](CO)Oc2c(OC)cc([C@@H]3Oc4c(OC)cc(/C=C/CO)cc4[C@H]3CO)cc2OC)ccc1O`, the result with Lactuca sativa [1], with Allium cepa [2], in the assay with Solanum lycopersicum [3] and in the assay with Solanum lycopersicum [11] was inactive. Further, the inhibition result in the assay with Lactuca sativa [12], with Allium cepa [4], in the assay on Solanum lycopersicum [5] and in the assay with Lactuca sativa [6] was “Active” in each case. The outcome with Allium cepa [7], in the assay on Lactuca sativa [8], with Solanum lycopersicum [9] and with Allium cepa [10] was Active.
With `COc1cc(C[C@H]2CO[C@H](c3ccc(O)c(OC)c3)[C@H]2CO)ccc1O` (racemic) [LARICIRESINOL], the result in the assay with Lactuca sativa [1], in the assay with Allium cepa [2], in the assay with Solanum lycopersicum [3], in the assay on Lepidium sativum [14], in the assay on Lepidium sativum [15] and with Solanum lycopersicum [11] was inactive. In addition, at 0.001 µM the inhibition in the assay with Lactuca sativa [16] was 75%. Besides, the inhibition entry in the assay with Lactuca sativa [12], in the assay with Allium cepa [4], in the assay with Solanum lycopersicum [5] and in the assay with Lactuca sativa [6] was “Active” in each case. In addition, the “inhibition (INH)” value with Lepidium sativum [13] was determined as 30%. Moreover, the result in the assay with Allium cepa [7], with Lactuca sativa [8], in the assay with Solanum lycopersicum [9] and in the assay on Allium cepa [10] was Active.
As for `COc1cc(C[C@@H](CO)[C@H](CO)Cc2ccc(O)c(OC)c2)ccc1O` [(+)-SECOISOLARICIRESINOL], the outcome in the assay with Lactuca sativa [1], in the assay on Allium cepa [2], in the assay on Solanum lycopersicum [3] and with Solanum lycopersicum [11] was inactive. In the assay on Lactuca sativa [16], this compound gave an inhibition at 0.001 µM of 50%. For the same compound, the inhibition result with Lactuca sativa [12], with Allium cepa [4], in the assay on Solanum lycopersicum [5] and in the assay with Lactuca sativa [6] was “Active” each time. Further, the outcome with Allium cepa [7], in the assay on Lactuca sativa [8], with Solanum lycopersicum [9] and in the assay with Allium cepa [10] was Active.
For `COc1cc([C@H](O)[C@H](CO)Oc2c(OC)cc([C@@H]3OC[C@@H]4[C@H]3CO[C@H]4c3cc(OC)c(O[C@@H](CO)[C@@H](O)c4ccc(O)c(OC)c4)c(OC)c3)cc2OC)ccc1O`, the result in the assay on Lactuca sativa [1], in the assay on Allium cepa [2], with Solanum lycopersicum [3] and with Solanum lycopersicum [11] was inactive. Also, the inhibition entry with Lactuca sativa [12], in the assay on Allium cepa [4], in the assay with Solanum lycopersicum [5] and in the assay with Lactuca sativa [6] was “Active” in each case. Also, the outcome in the assay on Allium cepa [7], in the assay on Lactuca sativa [8], in the assay with Solanum lycopersicum [9] and in the assay with Allium cepa [10] was Active.
Regarding `O=C(O)CNCP(=O)(O)O`, in the assay with Lactuca sativa [1], the outcome was inactive. Further, the inhibition entry with Lactuca sativa [12] is “Active”. The result in the assay on Lactuca sativa [8] was Active.
Regarding `COc1cc([C@@H](O)[C@@H](CO)Oc2c(OC)cc(/C=C/CO)cc2OC)ccc1O`, the outcome in the assay on Lactuca sativa [1], in the assay with Allium cepa [2], in the assay on Solanum lycopersicum [3] and with Solanum lycopersicum [11] was inactive. The inhibition result in the assay with Allium cepa [4], in the assay with Solanum lycopersicum [5] and in the assay with Lactuca sativa [6] was “Active” each time. In addition, the outcome in the assay on Allium cepa [7], in the assay on Lactuca sativa [8], in the assay with Solanum lycopersicum [9] and in the assay on Allium cepa [10] was Active.
With `COc1cc([C@H](O)[C@@H](CO)Oc2ccc(/C=C/CO)cc2OC)ccc1O` (racemic), the outcome in the assay on Lactuca sativa [1], with Allium cepa [2], in the assay on Solanum lycopersicum [3] and in the assay on Solanum lycopersicum [11] was inactive. Besides, the inhibition entry with Lactuca sativa [12], in the assay on Allium cepa [4], with Solanum lycopersicum [5] and in the assay on Lactuca sativa [6] was “Active” each time. Besides, the result in the assay with Allium cepa [7], with Lactuca sativa [8], with Solanum lycopersicum [9] and in the assay with Allium cepa [10] was Active.
For the compound `COc1cc(C[C@H]2CO[C@H](c3ccc(O[C@@H](CO)[C@@H](O)c4ccc(O)c(OC)c4)c(OC)c3)[C@H]2CO)ccc1O`, the outcome with Lactuca sativa [1], in the assay on Allium cepa [2], in the assay with Solanum lycopersicum [3] and in the assay on Solanum lycopersicum [11] was inactive. The inhibition entry in the assay with Lactuca sativa [12], in the assay with Allium cepa [4], in the assay with Solanum lycopersicum [5] and with Lactuca sativa [6] was “Active” in each case. Further, the outcome in the assay on Allium cepa [7], in the assay on Lactuca sativa [8], with Solanum lycopersicum [9] and in the assay on Allium cepa [10] was Active.
Turning to `COc1cc([C@@H](O)[C@H]2CO[C@H](c3ccc(O)c(OC)c3)[C@H]2CO)ccc1O`, the result in the assay on Lactuca sativa [1], in the assay with Allium cepa [2], with Solanum lycopersicum [3] and in the assay with Solanum lycopersicum [11] was inactive. In addition, the inhibition entry with Allium cepa [4], in the assay with Solanum lycopersicum [5] and in the assay with Lactuca sativa [6] was “Active” throughout. In addition, the result in the assay with Allium cepa [7], with Lactuca sativa [8], in the assay with Solanum lycopersicum [9] and in the assay with Allium cepa [10] was Active.
